# Measured values taken from PubChem BioAssay AID540305 (Sanford-Burnham Center for Chemical Genomics, 2011).
# Activity calls are given as the source filed them.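 Rule for the calls: active = mean EC50 at or below 20 µM; inactive = the rest.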
# Molecular target: CHO-XBP1 luciferase reporter, IRE1-XBP1 activation, luminescence
# Test: IRE1-XBP1 adaptive UPR arm activators, SAR follow-up, counter-screen for UPR apoptotic arm activator project, CHO-XBP1 cells, luminescence (AID 540305)
# Outline: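 System: CHO-XBP1 cells stably carrying IRE1-XBP1 luciferase reporter / Buffer or medium: F12 medium with 10% fetal bovine serum / Incubation: overnight plating, 6 h compound treatment at 37 °C / Measured by: luciferase luminescence using Steady-Glo reagent / Control set: tunicamycin 10 µg/mL as positive control, DMSO alone as negative control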
row,Structure (SMILES),EC50
1,O=C(Nc1nc2ccccc2s1)c1cccnc1,> 80 µM (inactive)
2,O=C(Nc1nc2c(F)cc(F)cc2s1)c1ccncc1,> 80 µM (inactive)
3,CC1(C)CCN(S(=O)(=O)c2ccc(NC(=O)c3ccc([N+](=O)[O-])o3)cc2)CC1,> 80 µM (inactive)
4,O=C(Nc1nc2ccc(F)cc2s1)c1ccccn1,> 80 µM (inactive)
5,O=C(Nc1nc2c(F)cccc2s1)c1ccccn1,> 80 µM (inactive)
6,O=C(Nc1nc2c(F)cc(F)cc2s1)c1cccnc1,> 80 µM (inactive)
7,CC1CCN(S(=O)(=O)c2ccc(NC(=O)c3ccc([N+](=O)[O-])o3)cc2)CC1,> 80 µM (inactive)
8,O=C(Nc1nc2ccccc2s1)c1ccccn1,> 80 µM (inactive)
9,Fc1cc(F)c2nc(NCc3ccccn3)sc2c1,> 80 µM (inactive)
10,O=C(Nc1nc2c(F)cc(F)cc2s1)c1ccccc1,> 80 µM (inactive)
11,O=C(Nc1nc2c(F)cc(F)cc2s1)c1ccccn1,> 80 µM (inactive)
12,O=C(Nc1ccc(S(=O)(=O)C2CCCCC2)cc1)c1ccc([N+](=O)[O-])o1,> 80 µM (inactive)
13,O=C(Nc1nc2ccccc2s1)c1ccncc1,> 80 µM (inactive)
14,O=C(Nc1nc2c(Cl)cc(Cl)cc2s1)c1ccccn1,> 80 µM (inactive)
15,O=C(Nc1ccc(S(=O)(=O)c2ccccc2)cc1)c1ccc([N+](=O)[O-])o1,> 80 µM (inactive)
16,Cc1cc(C)c2nc(NC(=O)c3ccccn3)sc2c1,> 80 µM (inactive)

# More lines, now with the values ahead:
row,EC50,Structure (SMILES)
1,> 80 µM (inactive),O=C(Nc1ccc(S(=O)(=O)N2CCCCC2)cc1)c1ccc([N+](=O)[O-])o1
2,> 80 µM (inactive),O=C(Nc1ccc(S(=O)(=O)N2CCOCC2)cc1)c1ccco1
3,> 80 µM (inactive),O=C(Nc1ccc(S(=O)(=O)N2CCOCC2)cc1)c1ccccc1
4,> 80 µM (inactive),O=C(Nc1ccc(S(=O)(=O)N2CCCC2)cc1)c1ccc([N+](=O)[O-])o1
5,> 80 µM (inactive),O=C(Nc1ccc(S(=O)(=O)N2CCOCC2)cc1)c1ccc([N+](=O)[O-])o1
6,> 80 µM (inactive),O=C(Nc1ccc(S(=O)(=O)N2CCOCC2)cc1)c1cccs1
7,> 80 µM (inactive),O=C(Nc1ccc(C(=O)N2CCOCC2)cc1)c1ccco1
8,> 80 µM (inactive),CC1CN(S(=O)(=O)c2ccc(NC(=O)c3ccco3)cc2)CC(C)O1 (stereo unspecified)
9,> 80 µM (inactive),O=C(Nc1ccc(S(=O)(=O)N2CCNCC2)cc1)c1ccc([N+](=O)[O-])o1
10,> 80 µM (inactive),O=C(Nc1ccc(S(=O)(=O)N2CCOCC2)cc1)c1ccc(Br)o1
11,> 80 µM (inactive),O=C(Nc1cccc(S(=O)(=O)N2CCOCC2)c1)c1ccco1
12,> 80 µM (inactive),O=C(Nc1ccc(S(=O)(=O)N2CCOCC2)cc1)c1ccc([N+](=O)[O-])s1
13,> 80 µM (inactive),O=C(Nc1ccc(S(=O)(=O)N2CCC(O)CC2)cc1)c1ccc([N+](=O)[O-])o1
14,> 80 µM (inactive),Cc1ccc(C(=O)Nc2ccc(S(=O)(=O)N3CCOCC3)cc2)o1
15,> 80 µM (inactive),O=C(Nc1ccc(S(=O)(=O)N2CCOCC2)cc1)c1ccc([N+](=O)[O-])cc1
